Results published in ChEMBL document CHEMBL1125920, “Synthesis and biological activity of 5-alkyl-1,7,8-trisubstituted-6-fluoroquinoline-3-carboxylic acids” (1991).
Converted amounts (≈) assume the structure as drawn.

Columns and labels:
Enterobacter cloacae = test: Antibacterial activity against gram negative organism, […] (MA2646); assay type: functional
Escherichia coli = test: Antibacterial activity was determined against gram negative organism, E. coli(vogel); assay type: functional
Outline: (§1)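 MIC by standard microtitration against a panel of 10 representative Gram-negative and Gram-positive organisms; values reported in µg/mL.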

Klebsiella pneumoniae = test: Antibacterial activity was determined against gram negative organism, K. pneumoniae (MGH-2); assay type: functional; outline: as §1
Mus musculus [1] = test: In vivo subcutaneous protective dose was determined in female charles river CD-1 mice infected with Streptococcus pneumoniae; assay type: functional; conditions: sc, read-out: PD50
Outline: (§2)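 Acute lethal systemic infection model in mice; drug given by subcutaneous injection; potency read out as median protective dose (PD50), in mg/kg.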

Mus musculus [2] = test: In vivo oral protective dose was determined in female charles river CD-1 mice infected with Escherichia coli (vogel); assay type: functional; conditions: Mus musculus, po; read-out: PD50
Outline: (§3)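 Acute lethal systemic infection model in mice; drug given orally by gavage; potency read out as median protective dose (PD50), in mg/kg.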

Mus musculus [3] = test: In vivo oral protective dose was determined in female charles river CD-1 mice infected with Streptococcus pneumoniae; assay type: functional; conditions: read-out: PD50; outline: as §3
Mus musculus [4] = test: In vivo subcutaneous protective dose was determined in female charles river CD-1 mice infected with Escherichia coli (vogel); assay type: functional; conditions: sc, read-out: PD50; outline: as §2
Pseudomonas aeruginosa = test: Antibacterial activity was determined against gram negative organism, Pseudomonas aeruginosa (UI-18); assay type: functional; outline: as §1
Bacteria = test: Antibacterial activity was determined against gram negative organism, Providencia rettgeri. (M1771); assay type: functional; outline: as §1
Streptococcus pneumoniae = test: Antibacterial activity was determined against gram positive organism, Streptococcus pneumoniae (SV-1); assay type: functional; outline: as §1
Enterococcus faecalis = test: Antibacterial activity was determined against gram positive organism, Streptococcus faecalis (MGH-2); assay type: functional; outline: as §1
Streptococcus pyogenes = test: Antibacterial activity was determined against gram positive organism, Streptococcus pyogenes (C203); assay type: functional; outline: as §1
Staphylococcus aureus [5] = test: Antibacterial activity was determined against gram positive organism, Staphylococcus aureus (H228); assay type: functional; outline: as §1
Staphylococcus aureus [6] = test: Antibacterial activity was determined against gram positive organism, Staphylococcus aureus (UC76); assay type: functional; outline: as §1
[7] = MIC ratio measured as the mean MICs of gram-negative bacteria; assay type: functional
Outline: (§4)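 Geometric mean of the MICs (µg/mL) over the Gram-negative or the Gram-positive strains of the 10-organism microtitration panel, calculated separately for each class.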

[8] = MIC ratio measured as the mean MICs of gram-positive bacteria; assay type: functional; outline: as §4
[9] = biological target: DNA gyrase (Escherichia coli) (UniProt P0AES6+P0AES4)

SMILES | MIC (Enterobacter cloacae) | MIC (Escherichia coli) | MIC (Klebsiella pneumoniae) | ED50 (Mus musculus [1]) | ED50 (Mus musculus [2]) | ED50 (Mus musculus [3]) | ED50 (Mus musculus [4]) | MIC (Pseudomonas aeruginosa) | MIC (Bacteria) | MIC (Streptococcus pneumoniae) | MIC (Enterococcus faecalis) | MIC (Streptococcus pyogenes) | MIC (Staphylococcus aureus [5]) | MIC (Staphylococcus aureus [6]) | Ratio [7] | Ratio [8] | DNA cleavage [9]
Cc1c(F)c(N2CCC(N)C2)c(F)c2c1c(=O)c(C(=O)O)cn2C1CC1 (centres undefined) | 0.006 µg/mL (≈ 0.0165 µM) | 0.006 µg/mL (≈ 0.0165 µM) | 0.013 µg/mL (≈ 0.0358 µM) | 1.6 mg/kg | 2 mg/kg | 3 mg/kg | 0.5 mg/kg | 0.4 µg/mL (≈ 1.1 µM) | 0.025 µg/mL (≈ 0.0688 µM) | 0.003 µg/mL (≈ 0.00826 µM) | 0.025 µg/mL (≈ 0.0688 µM) | 0.013 µg/mL (≈ 0.0358 µM) | 0.013 µg/mL (≈ 0.0358 µM) | 0.003 µg/mL (≈ 0.00826 µM) | 0.021 | 0.0082 | 3 µg/mL
O=C(O)c1cn(C2CC2)c2c(F)c(N3CCNCC3)c(F)cc2c1=O | 0.05 µg/mL (≈ 0.143 µM) |  |  | 29 mg/kg | 0.45 mg/kg | 59 mg/kg | 0.25 mg/kg |  | 0.1 µg/mL (≈ 0.286 µM) |  |  |  |  |  | 0.076 | 0.4 | 0.5 µg/mL
CCNCC1CCN(c2c(F)cc3c(=O)c(C(=O)O)cn(C4CC4)c3c2F)C1 (centres undefined) [PD-117558] |  |  | 0.1 µg/mL (≈ 0.255 µM) | 2 mg/kg | 4.2 mg/kg | 3.3 mg/kg | 1 mg/kg | 0.4 µg/mL (≈ 1.02 µM) | 0.2 µg/mL (≈ 0.511 µM) |  |  | 0.025 µg/mL (≈ 0.0639 µM) |  | 0.013 µg/mL (≈ 0.0332 µM) | 0.13 | 0.025 | 0.25 µg/mL
Cc1c(F)c(N2CCNCC2)cc2c1c(=O)c(C(=O)O)cn2C1CC1 | 0.013 µg/mL (≈ 0.0376 µM) | 0.013 µg/mL (≈ 0.0376 µM) | 0.05 µg/mL (≈ 0.145 µM) | 21 mg/kg | 1.5 mg/kg | 100 mg/kg | 0.4 mg/kg | 0.2 µg/mL (≈ 0.579 µM) | 0.1 µg/mL (≈ 0.29 µM) | 0.05 µg/mL (≈ 0.145 µM) | 0.05 µg/mL (≈ 0.145 µM) | 0.1 µg/mL (≈ 0.29 µM) | 0.1 µg/mL (≈ 0.29 µM) | 0.025 µg/mL (≈ 0.0724 µM) | 0.044 | 0.057 | 0.3 µg/mL
NC1CCN(c2c(F)cc3c(=O)c(C(=O)O)cn(C4CC4)c3c2F)C1 (centres undefined) |  | 0.013 µg/mL (≈ 0.0372 µM) |  | 6 mg/kg | 1 mg/kg | 15 mg/kg | 0.4 mg/kg |  | 0.05 µg/mL (≈ 0.143 µM) | 0.05 µg/mL (≈ 0.143 µM) |  |  |  | 0.013 µg/mL (≈ 0.0372 µM) | 0.029 | 0.044 | 0.25 µg/mL
Cc1c(F)c(N2CCNCC2)c(F)c2c1c(=O)c(C(=O)O)cn2C1CC1 | 0.025 µg/mL (≈ 0.0688 µM) | 0.025 µg/mL (≈ 0.0688 µM) | 0.025 µg/mL (≈ 0.0688 µM) | 13.5 mg/kg | 0.4 mg/kg | 14 mg/kg | 0.2 mg/kg | 0.2 µg/mL (≈ 0.55 µM) | 0.05 µg/mL (≈ 0.138 µM) | 0.025 µg/mL (≈ 0.0688 µM) | 0.05 µg/mL (≈ 0.138 µM) | 0.05 µg/mL (≈ 0.138 µM) | 0.025 µg/mL (≈ 0.0688 µM) | 0.025 µg/mL (≈ 0.0688 µM) | 0.043 | 0.033 | 2.75 µg/mL
CCNCC1CCN(c2c(F)c(C)c3c(=O)c(C(=O)O)cn(C4CC4)c3c2F)C1 (centres undefined) | 0.1 µg/mL (≈ 0.247 µM) | 0.05 µg/mL (≈ 0.123 µM) | 0.1 µg/mL (≈ 0.247 µM) | 1.6 mg/kg | 14 mg/kg | 2.8 mg/kg | 3 mg/kg | 0.8 µg/mL (≈ 1.97 µM) | 0.2 µg/mL (≈ 0.493 µM) | 0.003 µg/mL (≈ 0.0074 µM) | 0.025 µg/mL (≈ 0.0617 µM) | 0.006 µg/mL (≈ 0.0148 µM) | 0.013 µg/mL (≈ 0.0321 µM) | 0.003 µg/mL (≈ 0.0074 µM) | 0.15 | 0.0071 | 3 µg/mL
CCn1cc(C(=O)O)c(=O)c2cc(F)c(N3CCNCC3)c(F)c21 | 0.1 µg/mL (≈ 0.296 µM) | 0.1 µg/mL (≈ 0.296 µM) | 0.1 µg/mL (≈ 0.296 µM) |  |  |  |  | 0.8 µg/mL (≈ 2.37 µM) | 0.2 µg/mL (≈ 0.593 µM) | 3.1 µg/mL (≈ 9.19 µM) | 1.6 µg/mL (≈ 4.74 µM) | 3.1 µg/mL (≈ 9.19 µM) | 1.6 µg/mL (≈ 4.74 µM) | 0.4 µg/mL (≈ 1.19 µM) | 0.17 | 0.27 | 2.5 µg/mL
Cc1c(F)c(N2CCC(C)(CN)C2)cc2c1c(=O)c(C(=O)O)cn2C1CC1 (centres undefined) | 0.1 µg/mL (≈ 0.268 µM) | 0.1 µg/mL (≈ 0.268 µM) | 0.4 µg/mL (≈ 1.07 µM) |  |  |  |  | 1.6 µg/mL (≈ 4.28 µM) | 0.8 µg/mL (≈ 2.14 µM) | 0.006 µg/mL (≈ 0.0161 µM) | 0.1 µg/mL (≈ 0.268 µM) | 0.013 µg/mL (≈ 0.0348 µM) | 0.025 µg/mL (≈ 0.0669 µM) | 0.006 µg/mL (≈ 0.0161 µM) | 0.35 | 0.016 | 0.75 µg/mL
CCNCC1CCN(c2cc3c(c(C)c2F)c(=O)c(C(=O)O)cn3CC)C1 (centres undefined) | 3.1 µg/mL (≈ 8.26 µM) | 1.6 µg/mL (≈ 4.26 µM) | 6.3 µg/mL (≈ 16.8 µM) |  |  |  |  | 25 µg/mL (≈ 66.6 µM) | 12.5 µg/mL (≈ 33.3 µM) | 0.8 µg/mL (≈ 2.13 µM) | 1.6 µg/mL (≈ 4.26 µM) | 1.6 µg/mL (≈ 4.26 µM) | 1.6 µg/mL (≈ 4.26 µM) | 0.4 µg/mL (≈ 1.07 µM) | 6.28 | 1.06 | 3 µg/mL
